Measured values as given in ChEMBL document CHEMBL5154784, “Design, Synthesis, Biological Evaluation, and Computational Studies of Novel Ureidopropanamides as Formyl Peptide Receptor 2 (FPR2) Agonists to Target the Resolution of Inflammation in Central Nervous System Disorders” (J Med Chem, 2022).

Experiments:
fMet-Leu-Phe receptor [1] = target: T1, fMet-Leu-Phe receptor (Homo sapiens, UniProt P21462); assay: Agonist activity at human FPR1 transfected in human HL-60 cells assessed as increase in calcium mobilization measured every 5 seconds for 240 secs by Fluo-4-AM dye based fluorescence assay; type: functional, cell-based
T1 sequence (P21462 whole entry): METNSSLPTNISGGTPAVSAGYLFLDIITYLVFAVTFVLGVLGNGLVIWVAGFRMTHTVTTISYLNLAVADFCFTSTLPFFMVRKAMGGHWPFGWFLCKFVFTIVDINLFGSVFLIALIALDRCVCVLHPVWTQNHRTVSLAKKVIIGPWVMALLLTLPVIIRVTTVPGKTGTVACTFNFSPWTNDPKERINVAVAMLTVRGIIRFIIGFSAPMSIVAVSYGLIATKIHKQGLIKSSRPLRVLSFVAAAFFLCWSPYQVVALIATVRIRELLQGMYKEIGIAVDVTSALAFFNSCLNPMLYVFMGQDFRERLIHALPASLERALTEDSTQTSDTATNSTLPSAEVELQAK

[2] = Cytotoxicity against mouse N9 cells assessed as reduction in cell viability incubated for 48 hrs by MTT assay; type: toxicity, cell-based
Outline: (§1)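 MTT 0.5 mg/mL added for 3–4 h at 37 °C, formazan dissolved in DMSO/EtOH 1:1, absorbance read at 570 and 630 nm. Mean ± SD from at least two to three experiments in triplicate.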

fMet-Leu-Phe receptor [3] = target: T1, fMet-Leu-Phe receptor; assay: Antagonist activity at human FPR1 transfected in human HL-60 cells assessed as inhibition of fMLF-induced intracellular calcium mobilization preincubated for 10 mins followed by fMLF addition and measured every 5 seconds for 240 secs by Fluo-4-AM dye based fluorescence assay; type: functional, cell-based
[4] = target: T2, N-formyl peptide receptor 2 (Homo sapiens, UniProt P25090); assay: Antagonist activity at human FPR2 transfected in human HL-60 cells assessed as inhibition of WKYMVM-induced intracellular calcium mobilization preincubated for 10 mins followed by WKYMVM addition measured every 5 seconds for 240 secs by Fluo-4-AM dye based fluorescence assay; type: functional, cell-based
T2 sequence (P25090 whole entry): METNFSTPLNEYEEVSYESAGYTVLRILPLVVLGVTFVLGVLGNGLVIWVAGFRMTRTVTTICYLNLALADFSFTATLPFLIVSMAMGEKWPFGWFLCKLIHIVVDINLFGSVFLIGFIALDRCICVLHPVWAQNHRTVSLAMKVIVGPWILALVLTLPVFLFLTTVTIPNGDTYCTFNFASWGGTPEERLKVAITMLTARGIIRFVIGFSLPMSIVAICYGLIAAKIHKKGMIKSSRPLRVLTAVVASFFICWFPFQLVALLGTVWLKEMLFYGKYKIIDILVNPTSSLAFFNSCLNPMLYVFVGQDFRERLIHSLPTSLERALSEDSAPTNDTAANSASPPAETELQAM
Outline: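 Fluo-4-loaded FPR2-HL60 cells pre-incubated 10 min with compound (1% DMSO final), then challenged with 5 nM WKYMVM. Maximum change over baseline taken as response. IC50 by four-parameter logistic regression of at least 5–6 point curves.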

[5] = Metabolic stability in rat liver microsomes assessed as compound remaining at 10 uM preincubated for 10 mins followed by NADPH addition and measured after 30 mins by HPLC analysis; type: ADME, Microsome; details: time 40 min, read-out: Stability
Outline: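 Rat liver microsomes (1.0 mg/mL protein), compound 10 μM final in 100 mM potassium phosphate pH 7.4, pre-incubated 10 min at 37 °C, then NADPH regenerating system added. After 30 min, % parent remaining by HPLC-DAD (C18, MeOH/H2O 80:20) versus incubation without NADPH system.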

[6] = target: T3, N-formyl peptide receptor 2 (Homo sapiens) (UniProt P25090); assay: Agonist activity at human FPR2 transfected in HL-60 cells assessed as induction of intracellular calcium ions mobilization using WKYMVM as substrate preincubated for 10 mins followed by substrate addition and measured every 5 seconds for 240 secs by Fluo-4-AM dye based fluorescent assay relative to control; type: functional, cell-based; details: filed as agonist
T3 sequence (whole entry): T2 sequence (P25090 whole entry)

[7] = Cytotoxicity against mouse N9 cells assessed as reduction in cell viability by measuring LDH release at 0.5 to 5 uM incubated for 24 hrs by LDH assay; type: toxicity, cell-based; details: n9, 24 h, dose 0.5-5 µM
Outline: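 N9 cells (2 × 10^4/well) given compound at 0.5 or 5 μM, alone or with LPS (E. coli O111:B4, 100 ng/mL) added 30 min later, for 24 h at 37 °C. Released LDH measured in supernatant (30 min, room temperature, 490/630 nm). Expressed as % of untreated cells, mean ± SEM, at least three experiments in triplicate.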

[8] = target: T2, N-formyl peptide receptor 2; assay: Agonist activity at human FPR2 transfected in human HL-60 cells assessed as increase in calcium mobilization measured every 5 seconds for 240 secs by Fluo-4-AM dye based fluorescence assay; type: functional, cell-based
[9] = Cytotoxicity against mouse N9 cells assessed as reduction in cell viability at 1 to 100 uM incubated for 48 hrs by MTT assay relative to control; type: toxicity, cell-based; details: n9, 48 h, dose 1-100 µM; outline: as §1
[10] = Neurotoxicity against Sprague-Dawley rat primary microglial cells assessed as reduction in cell viability by measuring LDH release at 0.1 uM incubated for 24 hrs by LDH assay; type: toxicity, cell-based; details: microglia
Outline: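 Sprague–Dawley rat neonatal cortical microglia (>95% Iba-1+), switched to 1% FBS medium 1 h before treatment. Compound 0.1 μM for 1 h, then LPS 100 ng/mL for 24 h; WRW4 10 μM given 30 min before in some sets, 0.1% vehicle. Supernatant LDH read at 540 nm, % of vehicle controls, mean ± SEM.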

[11] = Antiinflammatory activity against Sprague-Dawley rat primary microglial cells assessed as reduction in IL-1beta expression at 0.1 uM incubated for 1 hr by ELISA method (reference value: 100 +/- 13 %); type: functional, Microglia; design: scale not given: the % may be the effect or the level left
[12] = Antiinflammatory activity against Sprague-Dawley rat primary microglial cells assessed as reduction in IL-6 expression at 0.1 uM incubated for 1 hr by ELISA method (reference value: 100 +/- 2.16 %); type: functional, Microglia; design: scale not given: the % may be the effect or the level left
Microglia = assay: Anti-inflammatory activity against Sprague-Dawley rat primary microglial cells assessed as reduction in IL-10 expression at 0.1 uM incubated for 1 hr by ELISA method (reference value: 100 +/- 3.9 %); type: functional; design: scale not given: the % may be the effect or the level left
[13] = Antiinflammatory activity against Sprague-Dawley rat primary microglial cells assessed as reduction in TNF-alpha expression at 0.1 uM incubated for 1 hr by ELISA method (reference value: 100 +/- […]); type: functional, Microglia; design: scale not given: the % may be the effect or the level left

Molecule | EC50 (fMet-Leu-Phe receptor [1]) [µM] | IC50 [4] [µM] | remaining at 0.5 h, 10 µM [5] [%] | Efficacy [6] [%] | EC50 [8] [µM] | EC50 at 48 h [2] [µM] | also measured
CC1(C)CN(C(=O)[C@H](Cc2ccc(C#N)cc2)NC(=O)Nc2ccc(F)cc2)c2ccccc21 | – | 2.7 | – | – | 2.3 | – | –
N#Cc1ccc(C[C@@H](NC(=O)Nc2ccc(F)cc2)C(=O)N2CCCCC2)cc1 | – | 49.3 | 25 | – | 13.4 | – | –
N#Cc1ccc(C[C@@H](NC(=O)Nc2ccc(F)cc2)C(=O)N2Cc3ccc(F)cc3C2)cc1 | 5.6 | – | 72 | 45 | 7.2 | 9.44 | –
N#Cc1ccc(C[C@H](NC(=O)Nc2ccc(F)cc2)C(=O)N2CCCCC2)cc1 | – | 12 | – | – | 0.98 | – | –
N#Cc1ccc(C[C@H](NC(=O)Nc2ccc(F)cc2)C(=O)N2CCc3ccccc32)cc1 | – | 0.01 | 22 | – | 0.026 | – | Activity [10]: Non-Toxic; Activity [7]: Non-Toxic
N#Cc1ccc(C[C@@H](NC(=O)Nc2ccc(F)cc2)C(=O)NC2CCCCNC2=O)cc1 (some centres not stated) | 4.2 | 3.8 | 78 | 140 | 1 | > 100 | IC50 (fMet-Leu-Phe receptor [3]): 40.4 µM; Activity [9]: 36%
N#Cc1ccc(C[C@@H](NC(=O)Nc2ccc(F)cc2)C(=O)N2CCc3ccccc32)cc1 | – | 3.9 | 14 | – | 5.6 | – | –
N#Cc1ccc(C[C@H](NC(=O)Nc2ccc(F)cc2)C(=O)N2CCc3ccc(F)cc3C2)cc1 | – | 0.26 | 8 | – | 0.45 | – | –
N#Cc1ccc(C[C@@H](NC(=O)Nc2ccc(F)cc2)C(=O)N2CCCC2)cc1 | 26.4 | 16.5 | 61 | 105 | 5.2 | > 100 | IC50 (fMet-Leu-Phe receptor [3]): 43.9 µM; Activity [9]: 59%
H-WRWWWW-NH2 | – | – | – | – | – | – | Activity [11]: 103%; Activity [12]: 108%; Activity (Microglia): 103%; Activity [13]: 121%
N#Cc1ccc(C[C@@H](NC(=O)Nc2ccc(F)cc2)C(=O)N2CCC(F)(F)CC2)cc1 | – | – | 62 | – | – | > 100 | Activity [9]: 40%
N#Cc1ccc(C[C@H](NC(=O)Nc2ccc(F)cc2)C(=O)NCC2(c3ccc(F)c(Cl)c3)CC2)cc1 | – | – | – | – | – | 3.26 | Activity [7]: Non-Toxic
N#Cc1ccc(C[C@H](NC(=O)Nc2ccc(F)cc2)C(=O)N2Cc3ccc(F)cc3C2)cc1 | 3.3 | 4.4 | – | 70 | 1.7 | 18.2 | –

Continued, in another order:

EC50 (fMet-Leu-Phe receptor [1]) [µM] | IC50 [4] [µM] | remaining at 0.5 h, 10 µM [5] [%] | Efficacy [6] [%] | EC50 [8] [µM] | Molecule | EC50 at 48 h [2] [µM] | also measured
1.2 | 0.013 | 10 | 120 | 0.27 | N#Cc1ccc(C[C@H](NC(=O)Nc2ccc(F)cc2)C(=O)N2CCCc3ccccc32)cc1 | 14.7 | IC50 (fMet-Leu-Phe receptor [3]): 24.2 µM; Activity [7]: Toxic
– | 0.6 | 34 | – | 1.6 | CC1(C)CN(C(=O)[C@H](Cc2ccc(C#N)cc2)NC(=O)Nc2ccc(F)cc2)Cc2cc(F)ccc21 | – | –
– | 3.5 | 4 | – | 1.3 | N#Cc1ccc(C[C@@H](NC(=O)Nc2ccc(F)cc2)C(=O)N2CCc3ccccc3C2)cc1 | – | –
1.8 | 3.4 | – | 90 | 0.41 | N#Cc1ccc(C[C@@H](NC(=O)Nc2ccc(F)cc2)C(=O)N2CCc3cc(F)ccc32)cc1 | 23.8 | –
0.78 | 0.35 | 85 | 105 | 0.17 | N#Cc1ccc(C[C@H](NC(=O)Nc2ccc(F)cc2)C(=O)NC2CCCCNC2=O)cc1 (some centres not stated) | > 100 | IC50 (fMet-Leu-Phe receptor [3]): 3.5 µM; Activity [9]: 53%; Activity [7]: Non-Toxic
– | 0.03 | 6 | – | 0.24 | N#Cc1ccc(C[C@H](NC(=O)Nc2ccc(F)cc2)C(=O)N2CCc3ccccc3C2)cc1 | – | Activity [7]: Non-Toxic
4.8 | 0.21 | 19 | 110 | 0.16 | N#Cc1ccc(C[C@H](NC(=O)Nc2ccc(F)cc2)C(=O)N2CCc3cc(F)ccc32)cc1 | 29.4 | Activity [7]: Non-Toxic
– | 30.1 | 67 | 80 | 19.5 | N#Cc1ccc(C[C@H](NC(=O)Nc2ccc(F)cc2)C(=O)N2CCC(F)(F)CC2)cc1 | > 100 | Activity [9]: 9%
– | 0.24 | 14 | – | 0.62 | N#Cc1ccc(C[C@@H](NC(=O)Nc2ccc(F)cc2)C(=O)N2CCc3ccc(F)cc3C2)cc1 | – | –
– | 0.14 | 14 | – | 0.16 | N#Cc1ccc(C[C@H](NC(=O)Nc2ccc(F)cc2)C(=O)N2CCc3cccnc32)cc1 | – | –
– | 1.2 | 10 | – | 1.1 | N#Cc1ccc(C[C@@H](NC(=O)Nc2ccc(F)cc2)C(=O)N2CCc3cccnc32)cc1 | – | –
15.3 | 6.4 | – | 100 | 3.1 | N#Cc1ccc(C[C@H](NC(=O)Nc2ccc(F)cc2)C(=O)N2CCCC2)cc1 | > 100 | IC50 (fMet-Leu-Phe receptor [3]): 33.8 µM; Activity [9]: 55%
– | 16.4 | 65 | – | 6.9 | CC1(C)CN(C(=O)[C@@H](Cc2ccc(C#N)cc2)NC(=O)Nc2ccc(F)cc2)c2ccccc21 | – | –
– | – | 28 | – | – | N#Cc1ccc(C[C@@H](NC(=O)Nc2ccc(F)cc2)C(=O)N2CCc3ccc(F)cc32)cc1 | – | Activity [7]: Toxic
– | – | 15 | – | 19.3 | N#Cc1ccc(C[C@@H](NC(=O)Nc2ccc(F)cc2)C(=O)N2Cc3ccccc3C2)cc1 | – | –
– | 4.4 | 31 | – | 0.34 | N#Cc1ccc(C[C@H](NC(=O)Nc2ccc(F)cc2)C(=O)N2Cc3ccccc3C2)cc1 | – | Activity [7]: Non-Toxic
0.44 | 0.012 | 7 | 175 | 0.25 | N#Cc1ccc(C[C@@H](NC(=O)Nc2ccc(F)cc2)C(=O)N2CCCc3ccccc32)cc1 | 13.7 | IC50 (fMet-Leu-Phe receptor [3]): 17.4 µM
